Test results taken from ChEMBL document CHEMBL4371078, “N-Naphthoyl-substituted indole thio-barbituric acid analogs inhibit the helicase activity of the hepatitis C virus NS3” (Bioorg Med Chem Lett, 2019).
Calls of active or inactive are those of the source. No cut-off for these calls is given here.

How the values were obtained:
[1] = tested on: Hepacivirus hominis; assay: Inhibition of HCV NS3/4A protease activity at 10 uM using Ac-Asp-Glu-Asp-EDANS-Glu-Glu-Abu-L-Lactoyl-Ser-Lys DABCYL-NH2 as substrate measured for 30 mins by fluorescence assay relative to control
How it was run: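 Recombinant HCV NS3–4A with full protease activity, incubated with the internally quenched EDANS/DABCYL peptide substrate; cleavage read as the rise in fluorescence. Activities were normalized to control and given as mean ± standard deviation of triplicate measurements.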

[2] = tested on: Hepatitis C virus subtype 1b; assay: (§1) Inhibition of recombinant full length HCV genotype 1b NS3 helicase activity assessed as reduction in radiolabeled 38 bp dsRNA substrate unwinding by measuring unwinding rate constant at 25 uM preincubated for 20 mins followed by MgCl2/ATP addition and measured up to 4 mins by PAGE based phosphor imaging analysis (reference value: 1.84 +/- 0.19 /min)
How it was run: (§2)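 Polyacrylamide gel unwinding of a radiolabelled 38 bp duplex RNA by recombinant NS3 with compound at 25 µM. Radioactivity at time points from triplicate experiments was averaged and fit to a single exponential to give rate constants.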

[3] = tested on: Hepacivirus hominis; assay: Inhibition of HCV NS3/4A protease activity at 25 uM using Ac-Asp-Glu-Asp-EDANS-Glu-Glu-Abu-L-Lactoyl-Ser-Lys DABCYL-NH2 as substrate measured for 30 mins by fluorescence assay
How it was run: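 NS3–4A protease activity read by fluorescence of the internally quenched EDANS/DABCYL peptide after cleavage. Compounds were tested at 25 µM, with telaprevir at 10 µM as the positive control. Activities were normalized. Values are the mean ± standard deviation of triplicate measurements.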

[4] = (§3) Inhibition of recombinant full length HCV genotype 1b NS3 helicase activity assessed as reduction in 5'-FAM labeled dsDNA substrate unwinding preincubated for 10 mins followed by MgCl2/ATP addition and measured after 30 mins by real-time fluorescence assay; design: species or system Hepatitis C virus subtype 1b
How it was run: (§4)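 Real-time plate unwinding of a FAM-labelled duplex DNA by full-length recombinant NS3 with saturating ATP and Mg2+, read as the fluorescence increase. Compounds were dosed over a range to derive an IC50.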

[5] = tested on: Hepatitis C virus subtype 1b; assay: as §3; how it was run: as §4
[6] = tested on: Hepatitis C virus subtype 1b; assay: Inhibition of recombinant full length HCV genotype 1b NS3 helicase activity assessed as reduction in 5'-FAM labeled dsDNA substrate unwinding at 30 uM preincubated for 10 mins followed by MgCl2/ATP addition and measured after 30 mins by real-time fluorescence assay
How it was run: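 96-well real-time unwinding of a fluorescently labelled duplex DNA by full-length recombinant NS3 with saturating ATP and Mg2+. Read-out was the increase in FAM fluorescence. Compounds were tested at 30 µM in 5% DMSO. Unwinding rates were normalized to DMSO controls. Values are the mean ± standard deviation of triplicate measurements.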

[7] = tested on: Hepatitis C virus subtype 1b; assay: Inhibition of polyU RNA-stimulated recombinant full length HCV genotype 1b NS3 ATPase activity assessed as Km for substrate at 25 uM in presence of 5 mM ATP measured for 1 min by pyruvate kinase/ lactate dehydrogenase enzyme coupled spectrophotometric method (reference value: 0.41 mM)
[8] = tested on: Hepatitis C virus subtype 1b; assay: as §1, with “dsDNA” for “38 bp dsRNA”, “5” for “20”, “50” for “4”, “0.039” for “1.84”, “0.002” for “0.19”
How it was run: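 Gel-based unwinding of 2 nM radiolabelled duplex DNA by 100 nM recombinant NS3 with excess ATP. Compound was present at 25 µM. Unwound fraction was quantified at time points and fit to a single exponential for the rate constant. Triplicate experiments were averaged.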

[9] = tested on: Hepatitis C virus subtype 1b; assay: Inhibition of polyU RNA-stimulated recombinant full length HCV genotype 1b NS3 ATPase activity assessed as Kcat for substrate at 25 uM in presence of 5 mM ATP measured for 1 min by pyruvate kinase/ lactate dehydrogenase enzyme coupled spectrophotometric method (reference value: 68 /s)
[10] = Inhibition of recombinant full length HCV genotype 1b NS3 interaction with 3'-FAM labeled ssDNA assessed as Kd for NS3-ssDNA complex at 25 uM by fluorescence polarization assay (reference value: 3.3 +/- 0.2 nM); design: species or system Hepatitis C virus subtype 1b
[11] = tested on: Hepatitis C virus subtype 1b; assay: Inhibition of recombinant full length HCV genotype 1b NS3 helicase activity assessed as reduction in radiolabeled 38 bp dsRNA substrate unwinding t 25 uM preincubated for 20 mins followed by MgCl2/ATP addition and measured up to 4 mins by PAGE based phosphor imaging analysis relative to control; how it was run: as §2

Compound: CCC[C@H](NC(=O)[C@@H]1[C@H]2CCC[C@H]2CN1C(=O)[C@@H](NC(=O)[C@@H](NC(=O)c1cnccn1)C1CCCCC1)C(C)(C)C)C(=O)C(=O)NC1CC1
- inhibition [1]: 85%

Compound: COc1ccc2c(c1)c(C=C1C(=O)NC(=S)NC1=O)cn2C(=O)c1ccc2ccccc2c1
- K [2]: 2.38 min⁻¹
- inhibition [3]: inactive
- IC50 [4]: 21.4 µM
- inhibition [5]: Dose-dependent effect
- inhibition [6]: Active
- Km [7]: 1000 µM
- K [8]: 0.021 min⁻¹
- kcat [9]: 73 s⁻¹
- Kd [10]: 0.0028 µM
- inhibition [11]: 50%

Compound: O=C1NC(=S)NC(=O)C1=Cc1cn(C(=O)c2cccc3ccccc23)c2ccc(Cl)cc12
- inhibition [6]: inactive

Compound: COc1ccc2c(c1)c(C=C1C(=O)NC(=S)NC1=O)cn2C(=O)c1cccc2ccccc12
- K [2]: 2.14 min⁻¹
- inhibition [3]: inactive
- IC50 [4]: 23.5 µM
- inhibition [5]: Dose-dependent effect
- inhibition [6]: Active
- Km [7]: 860 µM
- K [8]: 0.024 min⁻¹
- kcat [9]: 68.7 s⁻¹
- Kd [10]: 0.0057 µM
- inhibition [11]: 50%

Compound: O=C1NC(=S)NC(=O)C1=Cc1cn(C(=O)c2ccc3ccccc3c2)c2ccc(Cl)cc12
- inhibition [6]: inactive

Compound: O=C1NC(=S)NC(=O)C1=Cc1cn(C(=O)c2ccc3ccccc3c2)c2ccccc12
- K [2]: 1.81 min⁻¹
- inhibition [3]: inactive
- IC50 [4]: 21.6 µM
- inhibition [5]: Dose-dependent effect
- inhibition [6]: Active
- Km [7]: 480 µM
- K [8]: 0.018 min⁻¹
- kcat [9]: 65.3 s⁻¹
- Kd [10]: 0.0031 µM
- inhibition [11]: 50%
